From PubChem BioAssay
The list is not random: actives were taken first. Their share in the collection is about 2.3%.
SUMO1-SIM PPI – alters human SUMO1 binding to SIM partners; P63165; SUMO1 binding to a labelled peptide, TR-FRET, 1 h; inhibition, % at 20 µM; 360,000 compounds, 0.33% hits; AID 602429; in the data active = inhibition above about 37%
Rpn11 inh – Rpn11 (human) deubiquitinase inhibition | O00487 | human 26S proteasome, Ub4-pepOG fluorescence polarization; 20S core pre-blocked with epoxomicin | inhibition, % at 20 µM | 360,000 compounds, 0.59% hits;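 active = inhibition at 20 µM, scaled to each plate's controls, above about 33%, limit read from the data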
Target sequence (O00487 whole entry, looked up): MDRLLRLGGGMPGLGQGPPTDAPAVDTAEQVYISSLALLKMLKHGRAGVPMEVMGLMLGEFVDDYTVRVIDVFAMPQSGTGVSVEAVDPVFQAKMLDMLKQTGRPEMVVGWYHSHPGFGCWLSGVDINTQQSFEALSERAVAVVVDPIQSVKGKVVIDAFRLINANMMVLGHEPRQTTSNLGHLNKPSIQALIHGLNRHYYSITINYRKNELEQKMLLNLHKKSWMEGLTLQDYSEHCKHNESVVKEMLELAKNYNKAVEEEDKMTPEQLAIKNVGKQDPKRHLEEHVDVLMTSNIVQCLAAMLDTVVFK
DNMT1 inh – DNMT1 (human) enzyme inhibition; P26358; DNMT1 molecular beacon, Hinp1I cleavage, fluorescence; inhibition (reported as % activation of signal), % at 10 µM; 360,000 compounds, 0.83% hits; AID 588458; in the data active = inhibition above about 50%
Scp1 inh – Scp-1 (human) phosphatase inhibition; Recombinant Scp1, phosphopeptide, malachite green phosphate absorbance; inhibition, % at 20 µM; 340,000 compounds, 0.88% hits; AID 493091;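 active = inhibition above about 50% at 20 µM, limit read from the data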;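 also: plate controls were DMSO wells with enzyme for no effect and wells lacking enzyme for full effect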
Target sequence (Q9GZU7 76-261 limits assumed): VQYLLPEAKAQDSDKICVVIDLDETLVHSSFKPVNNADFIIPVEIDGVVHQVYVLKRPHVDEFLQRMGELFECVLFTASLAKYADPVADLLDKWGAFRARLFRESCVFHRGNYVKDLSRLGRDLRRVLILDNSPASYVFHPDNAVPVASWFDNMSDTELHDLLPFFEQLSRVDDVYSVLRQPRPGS
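Test system: SCP-1 phosphatase catalytic domain, residues 76-261; measured by: colorimetric phosphate reagent with accelerator and stabiliser, absorbance at 630 nm; timing: enzyme reaction 45 min at room temperature, colour 5 min, stabilisation 30 min; also added: Phosphorylated 17-residue peptide substrate; compound dosing: one concentration, 20 µM, with 1.0% DMSO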
STEP block – blocks human striatal-enriched tyrosine phosphatase; recombinant STEP, OMFP fluorogenic substrate, fluorescence; inhibition, % at 20 µM; 360,000 compounds, 0.25% hits; AID 588621;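 active = inhibition at 20 µM, scaled per plate between control wells, above about 37%, limit read from the data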;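 also: 0% = DMSO with enzyme and substrate and 100% = substrate only without enzyme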
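Test system: STEP tyrosine phosphatase / Reagent: OMFP at 25 µM / Doses: 20 µM, 1% DMSO / Read-out: percent inhibition scaled to no-enzyme and uninhibited-enzyme controls, plate-pattern corrected / Detection: FITC-channel fluorescence of OMFP product / Medium: Bis-Tris buffer pH 6.0, 2.5 mM DTT, 0.005% Tween 20 / Schedule: 20 min at room temperature, dark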
LMPTP inh – blocks human LMPTP phosphatase; P24666; recombinant LMPTP-A, OMFP fluorogenic substrate, fluorescence intensity; inhibition, % at 20 µM; 360,000 compounds, 0.22% hits; AID 651560;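 active = compounds that cut the enzyme signal by at least half of the control window in the single-dose screen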;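 also: plate controls were DMSO wells with enzyme plus substrate for no effect and substrate without enzyme for full effect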
Target sequence (P24666 whole entry, looked up): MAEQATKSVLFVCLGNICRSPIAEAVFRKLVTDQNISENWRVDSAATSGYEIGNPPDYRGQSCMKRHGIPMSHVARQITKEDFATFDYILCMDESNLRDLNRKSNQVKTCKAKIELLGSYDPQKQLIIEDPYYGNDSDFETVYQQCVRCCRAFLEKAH
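Assay system: LMPTP-A enzyme. Input: 0.625 nM LMPTP-A final. Probe or stimulus: 400 µM OMFP. Compound dosing: single 20 µM dose. Schedule: 50 min dark incubation at room temperature. Detection: fluorescence intensity of OMFP turnover product. Read-out: percent inhibition versus substrate-only and uninhibited controls. Benchmarks: no-enzyme low control, uninhibited high control.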
Scp1 confirm – confirmation of human Scp-1 phosphatase inhibitors. shares compounds with Scp1 inh. recombinant SCP-1 catalytic domain, phosphate release, malachite green absorbance. inhibition, % at 20 µM. 2,500 compounds, 61% hits;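 also: plate controls were DMSO with enzyme for no effect and buffer wells lacking enzyme for full effect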
Scp-1 MG ctr – colorimetric interference in Scp-1 counter-screen; 2,500 tested, under 10 active; shares compounds with Scp1 inh; AID 540313; apparent inhibition (interference), % at 20 µM; Colorimetric interference counterscreen, malachite green absorbance 630 nm;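 also: compounds added after enzyme reaction finished so only phosphate colour detection is probed; plate controls were DMSO wells with completed Scp-1 reaction for no effect and substrate wells lacking enzyme for full effect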
Scp1 DSF – binds human Scp-1, shifting its melting temperature | Recombinant SCP1, Sypro Orange thermal shift Tm | shares compounds with Scp1 inh | thermal shift relative to vanadate control, % at 40 µM | 1,500 compounds, 25% hits;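 active = substances whose mean melting-temperature shift, as a percentage of the reference inhibitor's shift, reaches about 5.3%, limit read from the data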;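 also: 0% = Tm of DMSO wells and 100% = Tm with sodium orthovanadate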
Starred values were filed as active, the others as inactive; nt = no result given.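 The calls were made as follows, unless noted: active = inhibition of at least 30% at 20 µM; inactive = the rest.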

SMILES	SUMO1-SIM PPI	Rpn11 inh	DNMT1 inh	Scp1 inh	STEP block	LMPTP inh	Scp1 confirm	Scp-1 MG ctr	Scp1 DSF
Cc1cc(Cl)c(S(=O)(=O)N2CCCC2)cc1OCC(=O)NC1CCCCC1	4.2	4.2	3.8	27.2	-0.5	-0.7	nt	nt	nt
CC(Oc1cccc(Cl)c1)C(=O)Nc1cc(=O)n(C)c(=O)n1C (configuration not stated)	2.9	1.9	-1.2	-5.8	-1.9	1.2	-9.3	-2.1	nt
CC(C)CNS(=O)(=O)c1ccc(CCC(=O)NCCc2ccccc2)cc1	5.6	10.7	-0.7	-5.7	15.4	-0.9	nt	nt	nt
O=C(N/N=C/c1ccc(O)cc1O)c1ccc(CN2C(=O)c3cccc4cccc2c34)cc1	7.9	19.1	-6.2	21.1	2.9	3.4	nt	nt	nt
O=C(NC1CC1(c1ccccc1)c1ccccc1)c1ccccc1 (configuration not stated)	2.6	4.1	-2.3	-7.7	0.0	0.9	nt	nt	nt
Cc1c(OC(=O)c2ccc([N+](=O)[O-])cc2)c2c(c[n+]1C)COC(C)(C)OC2	-18.4	-21.9	-1.1	66.8*	0.9	-2.7	79.2*	-17.8	-5.6
Cc1cc(N=NC(=O)c2ccccc2O)c2ccccc2c1O	1.2	-3.0	-3.2	95.3*	96.7*	29.0	79.2*	-11.4	12.0*
Nc1nnc(CC(=O)N/N=C/c2ccc(-c3cccc(C(=O)O)c3)o2)s1	11.2	7.8	-1.0	54.5*	0.7	-2.3	44.9*	-5.7	1.1
CC(C)(C)c1ccc(OCCNC(=S)Nc2ccccc2)cc1	0.4	-2.1	-1.2	56.5*	2.2	1.9	-16.9	-11.8	nt
C/C(=N\NC(=O)CNC(=O)c1cccc(F)c1)c1ccc2ccccc2c1	9.8	-2.2	3.2	0.7	-1.2	-0.4	nt	nt	nt
COc1ccccc1C(=O)Nc1c2c(nn1-c1ccc(Cl)cc1)CS(=O)(=O)C2	-3.1	14.4	8.1	50.3*	3.3	6.5	17.7	-16.7	nt
Nc1cc(C(=O)OCC(=O)c2ccc(CC(=O)N3CCOCC3)s2)ccc1Cl	-9.3	1.1	1.8	54.2*	2.5	8.2	39.4*	-15.8	6.2*
CSCCC(c1nnnn1C1CCCCC1)N1CCN(C/C=C/c2ccccc2)CC1 (configuration not stated)	-0.4	5.5	1.3	nt	-2.0	0.6	nt	nt	nt
Cc1sc2ncn(CC(=O)NCC(=O)N3CCN(c4ccc(F)cc4)CC3)c(=O)c2c1C	-0.9	1.1	-0.7	-3.0	0.6	0.3	nt	nt	nt
O=C(Oc1ccc(/C=N/NC(=O)c2ccccc2O)cc1)c1ccccc1	0.2	-0.4	-5.6	82.0*	-0.7	2.5	70.0*	-5.4	-8.3
CC(C)C[C@H]1CNC(=O)C(=O)N1C[C@H](C)NC(=O)Cc1ccccc1	-5.9	-7.0	2.7	-5.8	0.4	-2.1	2.0	-5.2	nt
O=C(c1ccc(Cl)cc1Cl)N1CCC(c2nc3c(nnn3Cc3ccco3)c(=O)[nH]2)CC1	3.8	5.3	-0.7	2.6	1.7	2.4	nt	nt	nt
Cc1cc(C)c(S(=O)(=O)NCCSCc2ccco2)c(C)c1	3.9	-3.2	11.7	53.3*	2.4	2.9	-8.1	-17.5	nt
Cc1ccc2nc(-c3ccc(N4C(=NC(=O)CCC(=O)O)SC5CS(=O)(=O)CC54)cc3)sc2c1 (configuration not stated)	9.1	15.1	56.2*	51.3*	-0.4	2.3	55.3*	-13.1	-4.0
COc1cc(CC2COC(c3ccc(O)c(OC)c3)C2COC(C)=O)ccc1O (configuration not stated)	17.9	11.9	63.2*	85.3*	-3.6	13.1	61.1*	-12.6	4.9
O=C(Nc1cccc(F)c1)C1CCCN1S(=O)(=O)c1cccc2cccnc12 (configuration not stated)	-0.6	-0.1	1.5	-9.1	2.7	-0.6	nt	nt	nt
Cc1ccc2nc(/C(C#N)=C\c3ccc(N4CCCCC4)c([N+](=O)[O-])c3)[nH]c2c1	-11.8	-66.9	49.5	108.5*	10.5	2.3	77.0*	-3.0	11.9*
O=C(Nc1ccccc1C(=O)NC(Cc1ccccc1)C(=O)NC1CCCCC1)c1ccccc1 (configuration not stated)	-0.4	6.4	19.9	-8.7	-2.9	0.1	nt	nt	nt
COc1ccccc1CCNC(=O)C(=O)NCC1OCCN1S(=O)(=O)c1ccc2c(c1)OCCO2 (configuration not stated)	7.0	-5.6	-4.3	-9.2	0.1	1.1	nt	nt	nt
Cn1c(SCC(=O)c2ccc(O)c(O)c2)nnc1-c1cccs1	14.7	-3.7	9.8	67.2*	15.1	21.3	50.4*	-8.7	3.4
SMILES	SUMO1-SIM PPI	Rpn11 inh	DNMT1 inh	Scp1 inh	STEP block	LMPTP inh	Scp1 confirm	Scp-1 MG ctr	Scp1 DSF
CN(Cc1ccccc1)C(=O)COC(=O)c1ccc[nH]c1=O	9.9	-6.9	-2.2	-3.9	0.5	0.3	nt	nt	nt
CCN(CC)CCNC(C(=O)Nc1cc(C(F)(F)F)ccc1Cl)c1ccccc1 (configuration not stated)	2.8	-11.7	3.4	90.8*	-2.2	-3.4	90.9*	-11.4	-6.3
O=C(N/N=C/C(Cl)=C/c1ccc([N+](=O)[O-])cc1)C(=O)Nc1ccc(C(=O)O)cc1	3.3	3.0	46.4	85.4*	34.3	22.4	62.3*	-16.2	-2.8
Cc1nn(CC(=O)Nc2c(F)c(F)cc(F)c2F)c(=O)c2cccn12	-0.5	2.7	0.0	-5.3	-2.7	-0.1	nt	nt	nt
O=C(Nc1ccc2c(c1)C(=O)NC2=O)c1cccc(Cl)c1	2.7	1.2	27.7	53.6*	22.2	3.0	66.0*	-14.2	-0.2
CCSc1nnc(NC(=O)CSc2sc3c(O)cc(=O)[nH]c3c2C#N)s1	35.6	58.6*	77.1*	77.3*	29.9	61.6*	49.1*	-13.1	12.9*
COc1cc(/C=N/NC(=O)c2cc[n+]([O-])cc2)ccc1O	-18.8	7.3	0.6	-5.3	-1.3	0.3	nt	nt	nt
CS(=O)(=O)N1CCc2cc(C(=O)Nc3ccc(COCC(F)(F)F)cc3)ccc21	14.3	-0.1	1.4	-11.4	-0.2	1.2	nt	nt	nt
COc1ccc2[nH]c(=O)c(-c3noc(-c4ccccc4)n3)cc2c1	65.1*	nt	5.9	82.0*	39.3	22.3	60.1*	-8.7	-34.8
CCn1nnnc1NCc1ccc(SC)cc1	3.5	-3.8	-1.6	-1.2	-0.8	0.2	nt	nt	nt
Cc1ccc(CNC(=O)C(N=C2NS(=O)(=O)c3ccccc32)C(C)C)cc1 (configuration not stated)	-3.9	6.1	2.0	-7.3	-2.1	-0.5	nt	nt	nt
C#Cc1ccc([C@@H]2C=C(C(=O)NCc3ccccc3)O[C@H](OCC)[C@H]2CCCO)cc1	7.0	6.6	-11.8	-4.9	-4.9	0.3	nt	nt	nt
COc1ccc(NS(=O)(=O)c2cccc(C(=O)N/N=C/c3c(F)c(F)c(F)c(F)c3F)c2)cc1	-5.4	0.3	-4.4	75.2*	-0.1	21.2	51.6*	-4.9	7.3*
